Data set [1] is described as follows: Volume of distribution (dissolved in DMSO) at 2 mg/kg of […] administration in rat was determined. The note with it: in vivo. Details: dose 2 mg/kg. The data set is classed as ADME, organism-based.
Data set [2] is described as follows: Plasma clearance (dissolved in DMSO) at 2 mg/kg of intravenous administration in rat was determined.
Data set [3] addresses T1, Corticotropin-releasing factor receptor 1 (Homo sapiens, UniProt P34998).
T1 sequence (P34998 whole entry): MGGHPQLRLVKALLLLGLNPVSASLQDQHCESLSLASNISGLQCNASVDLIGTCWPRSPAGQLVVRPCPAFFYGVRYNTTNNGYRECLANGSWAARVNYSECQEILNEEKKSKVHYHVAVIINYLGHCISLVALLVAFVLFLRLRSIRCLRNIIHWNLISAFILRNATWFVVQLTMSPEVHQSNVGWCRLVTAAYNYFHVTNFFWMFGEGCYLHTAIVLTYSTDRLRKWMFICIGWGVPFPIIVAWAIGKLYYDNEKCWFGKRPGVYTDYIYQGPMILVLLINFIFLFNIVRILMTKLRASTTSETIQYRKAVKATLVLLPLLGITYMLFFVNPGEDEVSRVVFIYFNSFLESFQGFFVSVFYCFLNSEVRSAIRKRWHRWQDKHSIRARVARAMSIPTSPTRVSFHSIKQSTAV
In words: Binding affinity for human corticotropin releasing factor receptor 1.

A short description of data set [4]: Maximum peak plasma concentration (dissolved in DMSO) at 10 mg/kg of p.o. administration in rat was determined. The following applies: po.
A short description of data set [5]: Brain concentration to plasma concentration ratio (dissolved in DMSO) at 2 mg/kg of intravenous administration in rat after 2 h. Format: ADME, organism-based. The following applies: brain and plasma, read-out: B/P. More on the design: dose 2 mg/kg, route intravenous. The procedure, abridged: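 Compound given intravenously to rats at 2 mg/kg in 10/10/80 Cremophor/DMSO/water at 1 mL/kg. Brain and plasma concentrations were measured at 2 h and expressed as a brain-to-plasma ratio.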

Data set [6] in a line: Mean plasma area under curve (dissolved in DMSO) at 10 mg/kg of oral administration in rat was determined. The data set is classed as ADME, organism-based. Details: dose 10 mg/kg, route oral. The procedure, abridged:
(§1)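 Rats dosed with the compound at 10 mg/kg orally and 2 mg/kg intravenously, in 10/10/80 Cremophor/DMSO/water. Dosing volumes were 3 mL/kg p.o. and 1 mL/kg i.v. Plasma concentrations were followed over time to derive clearance, volume of distribution, terminal half-life, oral AUC and oral bioavailability.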

The nature of data set [7]: Terminal half life (dissolved in DMSO) at 2 mg/kg of intravenous administration in rat was determined. The note with it: in vivo.
The nature of data set [8]: Terminal half life (dissolved in DMSO) at 2 mg/kg of intravenous administration in rat was determined. Format: ADME, organism-based. Details: dose 2 mg/kg, route intravenous. The following applies: in vivo. The procedure, abridged: as §1
A short description of data set [9]: Plasma clearance (dissolved in DMSO) at 2 mg/kg of intravenous administration in rat was determined. Format: ADME, organism-based. Details: dose 2 mg/kg, route intravenous. The procedure, abridged:
as §1

Data set [10] is described as follows: Bioavailability (dissolved in DMSO) at 10 mg/kg of oral administration in rat was determined. The note with it: in vivo. The data set is classed as ADME, organism-based. The procedure, abridged:
as §1

A short description of data set [11]: Volume of distribution (dissolved in DMSO) at 2 mg/kg of intravenous administration in rat was determined. The note with it: in vivo. Details: dose 2 mg/kg, route intravenous. The data set is classed as ADME, organism-based. The procedure, abridged:
as §1

These results are taken from ChEMBL document CHEMBL1142812, “Synthesis and structure-activity relationship of imidazo[1,2-a]benzimidazoles as corticotropin-releasing factor 1 receptor antagonists” (Bioorg Med Chem Lett, 2005).

By CL/F is commonly meant the apparent clearance, not corrected for the fraction that reaches the circulation. For orientation: Ki means the dissociation constant of the complex between target and ligand, obtained from inhibition or displacement. The low end stands for tighter binding, the high end for weaker binding. One may read the Cmax as the peak of the concentration-time curve. The term AUC denotes the area under the concentration-time curve, a measure of exposure. As usually defined, the half-life is the time in which the quantity being followed falls by half. The clearance is the rate of elimination divided by the concentration. Low values mean inefficient removal, high ones efficient removal. As a reminder, the bioavailability is the share of a dose that reaches the circulation, judged against a reference dose that is usually intravenous. Read a high bioavailability as good availability.

Regarding `CCCN(Cc1c(C(F)(F)F)nc2n(-c3c(C)cc(C)cc3C)c3ccccc3n12)CC1CC1`, the Vd in data set [1] and in [11] was 0.6 L/kg throughout. The compound further registered a CL/F in [2] of 5.1 mL/min/kg. The compound further yielded a Ki in data set [3] of 0.023 µM. Further, the Cmax in data set [4] turned out to be 2380 ng/mL. Also, the Kp at 2 h in [5] was found to be 0.03. The AUC in data set [6] was determined as 11400 ng·h/mL. The half-life in data set [7] and in data set [8] was 4.1 h in each case. Further, the clearance in data set [9] was found to be 5.1 mL/min/kg. In data set [10], this compound displayed a bioavailability of 35%.

Consider `CCCCN(CC)Cc1c(C(F)(F)F)nc2n(-c3c(C)cc(C)cc3C)c3ccccc3n12`, for which the Ki in [3] was determined as 0.704 µM. For the compound `CC(C)c1ccc(-n2c3ccccc3n3c(CN(CC4CC4)CC4CC4)c(C(F)(F)F)nc23)c(Br)c1`, the Ki in [3] is 0.054 µM.

For the compound `Cc1cc(C)c(-n2c3ccccc3n3c(CN(CCc4ccccc4)CC(F)(F)F)c(C(F)(F)F)nc23)c(C)c1`, the Ki in data set [3] stood at 0.744 µM. Still for that read-out and setting: the result for `CCCN(Cc1c(C(F)(F)F)nc2n(-c3c(C)cc(C)cc3C)c3ccccc3n12)CC(F)(F)F` reads 0.075 µM; that for `CCCN(CC1CC1)C(=O)c1c(C)nc2n(-c3c(C)cc(C)cc3C)c3ccc(F)cc3n12`, 1.18 µM; that for `CCCN(CC1CC1)C(=O)c1c(C)nc2n(-c3c(C)cc(C)cc3C)c3ccccc3n12`, 0.36 µM. Regarding `CCCN(Cc1c(C(F)(F)F)nc2n(-c3ccc(C(C)C)cc3Br)c3ccccc3n12)CC1CC1`, in data set [3], the affinity, expressed as Ki, was 0.15 µM.

`CCN(Cc1ccccc1)Cc1c(C(F)(F)F)nc2n(-c3c(C)cc(C)cc3C)c3ccccc3n12` gave a Ki in data set [3] of 2.77 µM. Compound `Cc1cc(C)c(-n2c3ccccc3n3c(CN(CCC(F)(F)F)CC4CC4)c(C(F)(F)F)nc23)c(C)c1` registered a Ki in data set [3] of 0.013 µM. Same read-out and setting: the result for `CCCCN(Cc1ccccc1)Cc1c(C(F)(F)F)nc2n(-c3c(C)cc(C)cc3C)c3ccccc3n12` reads 7.71 µM; that for `CCCN(CCc1ccccc1)Cc1c(C(F)(F)F)nc2n(-c3c(C)cc(C)cc3C)c3ccccc3n12`, 0.25 µM. Regarding `Cc1cc(C)c(-n2c3ccccc3n3c(CN(CCC4CC4)CCC(F)(F)F)c(C(F)(F)F)nc23)c(C)c1`, affinity in [3] was put at a Ki of 0.457 µM. `Cc1cc(C)c(-n2c3ccccc3n3c(CN(C)Cc4ccccc4)c(C(F)(F)F)nc23)c(C)c1`: in data set [3], affinity was put at a Ki of 0.573 µM. Still for that read-out and setting: the result for `Cc1cc(C)c(-n2c3ccccc3n3c(CN(CC4CCC4)CC(F)(F)F)c(C(F)(F)F)nc23)c(C)c1` reads 0.053 µM; that for `CCCN(Cc1c(C(F)(F)F)nc2n(-c3c(C)cc(C)cc3C)c3ccccc3n12)CC1CCC1`, 0.026 µM.

In data set [3], `Cc1cc(C)c(-n2c3ccccc3n3c(CN(CCc4ccccc4)CCc4ccccc4)c(C(F)(F)F)nc23)c(C)c1` registered a Ki of 0.333 µM. On the same count and under the same terms, the result for `CCCN(Cc1ccccc1)Cc1c(C(F)(F)F)nc2n(-c3c(C)cc(C)cc3C)c3ccccc3n12` reads 4.05 µM. Same read-out and setting: the same measure for `CCCN(CC1CC1)C(=O)c1c(C(F)(F)F)nc2n(-c3c(C)cc(C)cc3C)c3ccccc3n12`: 3.56 µM. Same read-out and setting: the same measure for `CCCN(CCC1CC1)Cc1c(C(F)(F)F)nc2n(-c3c(C)cc(C)cc3C)c3ccccc3n12`: 0.362 µM. Take `Cc1cc(C)c(-n2c3ccccc3n3c(CN(CCC4CC4)CC(F)(F)F)c(C(F)(F)F)nc23)c(C)c1`: the Ki in [3] was 0.653 µM. The same measure, in the same setting: the same measure for `CCN(CCC1CC1)Cc1c(C(F)(F)F)nc2n(-c3c(C)cc(C)cc3C)c3ccccc3n12`: 1.41 µM.

In data set [3], `Cc1cc(C)c(-n2c3ccccc3n3c(CN(CC4CC4)CC(F)(F)C(F)(F)F)c(C(F)(F)F)nc23)c(C)c1` returned a Ki of 0.034 µM.

In [3], `C=CCN(CC=C)Cc1c(C(F)(F)F)nc2n(-c3c(C)cc(C)cc3C)c3ccccc3n12` came in with a Ki of 0.138 µM. In data set [3], `Cc1cc(C)c(-n2c3ccccc3n3c(CN(CC4CC4)CC(F)(F)F)c(C(F)(F)F)nc23)c(C)c1` had a Ki of 0.0071 µM. The same measure, in the same setting: the same measure for `CCCN(Cc1c(C)nc2n(-c3c(C)cc(C)cc3C)c3ccccc3n12)CC1CC1`: 0.02 µM.

On to `CCCN(CC1CC1)C(=O)c1c(CC)nc2n(-c3c(C)cc(C)cc3C)c3ccc(F)cc3n12`, for which, in data set [3], the affinity, expressed as Ki, was 0.93 µM.

As for `CCCN(CCc1ccccc1)Cc1c(C(F)(F)F)nc2n(-c3ccc(Cl)cc3Cl)c3ccccc3n12`, in data set [3], affinity was put at a Ki of 1.6 µM. Same read-out and setting: the same measure for `CCN(Cc1c(C(F)(F)F)nc2n(-c3c(C)cc(C)cc3C)c3ccccc3n12)CC1CC1`: 0.028 µM; for `Cc1cc(C)c(-n2c3ccccc3n3c(CN(CCc4ccccc4)CCC(F)(F)F)c(C(F)(F)F)nc23)c(C)c1`: 0.618 µM; for `FC(F)(F)c1nc2n(-c3ccc(Cl)cc3Cl)c3ccccc3n2c1CN(CC1CC1)CC1CC1`: 0.24 µM. As to `CCCN(Cc1c(C(F)(F)F)nc2n(-c3c(C)cc(C)cc3C)c3ccccc3n12)CC(F)(F)C(F)(F)F`, affinity in [3] was put at a Ki of 0.075 µM. On the same count and under the same terms, the result for `CCCN(Cc1c(CC)nc2n(-c3c(C)cc(C)cc3C)c3ccc(F)cc3n12)CC1CC1` reads 0.15 µM. Take `CCCN(CC1CC1)C(=O)c1c(CC)nc2n(-c3c(C)cc(C)cc3C)c3ccccc3n12`: the Ki in [3] is 0.57 µM. Same read-out and setting: the same measure for `Cc1cc(C)c(-n2c3ccccc3n3c(CN(CCC(F)(F)F)CC(F)(F)F)c(C(F)(F)F)nc23)c(C)c1`: 0.291 µM; for `Cc1cc(C)c(-n2c3ccccc3n3c(CN(CC4CC4)CC4CC4)c(C(F)(F)F)nc23)c(C)c1`: 0.011 µM. Compound `CCCN(Cc1c(C(F)(F)F)nc2n(-c3ccc(Cl)cc3Cl)c3ccccc3n12)CC1CC1` returned a Ki in data set [3] of 0.37 µM. The same measure, in the same setting: the same measure for `CCCN(CCc1ccccc1)Cc1c(C(F)(F)F)nc2n(-c3ccc(C(C)C)cc3Br)c3ccccc3n12`: 0.41 µM; for `CCCN(CCC(F)(F)F)Cc1c(C(F)(F)F)nc2n(-c3c(C)cc(C)cc3C)c3ccccc3n12`: 0.068 µM. In data set [3], `CCCN(Cc1c(C)nc2n(-c3c(C)cc(C)cc3C)c3ccc(F)cc3n12)CC1CC1` gave a Ki of 0.059 µM. The same measure, in the same setting: the same measure for `CCCN(Cc1c(CC)nc2n(-c3c(C)cc(C)cc3C)c3ccccc3n12)CC1CC1`: 0.021 µM.
